From PubChem BioAssay
The source made the active and inactive calls.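 How the source made its calls, unless noted: active means viability at or under a set limit in both replicates, limit being median viability minus 3 SD (cut at about 48% in these data, passing the limit was not always enough); inconclusive means at or under the limit in just one replicate; inactive means at or above the limit in both replicates.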

Assays:
[1] = SK-BR-3 cell growth inhibitors, pilot screen, 24 h, human (AID 572;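 active means viability at or below 10% of carrier control in both of two separate runs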;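 further: compound exposure lasted between 18 and 24 h rather than exactly 24 h; 100% = carrier-treated control wells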); conditions: SK-BR-3 viability, CellTiter-Glo luminescence, at 10 µM, stronger effect = lower value
[2] = HUVEC growth inhibition – cell-based, human, primary screen (AID 575;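 active means viability at or below 30% in both replicate assays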;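 further: 100% = median of untreated cell wells with 0.1% DMSO on each plate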); conditions: HUVEC proliferation, CellTiter-Glo luminescence, 72 h; at 10 µM; stronger effect = lower value
How it was run: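 Test system: primary human umbilical vein endothelial cells; medium: endothelial basal medium with 2% FBS plus growth supplements; dosing: 10 µM compound only; times: 72 h treatment at 37 °C; signal: CTG luminescence; read-out: % viability relative to median vehicle-well signal on each plate; control set: vehicle and MePR control wells; plate: 384-well, collagen-coated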

[3] = growth inhibitors of H69AR lung tumor, primary screen, human, duplicate replicates (AID 580); conditions: H69AR lung tumor cells viability, ATP luminescence, 72 h; at 10 µM; stronger effect = lower value;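 further: 100% = mean luminescence of untreated wells and 0% = no signal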
[4] = reversal of MRP1-mediated doxorubicin resistance, pilot screen, H69AR cells, doxorubicin co-treatment (AID 601;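 active means viability loss from added drug above about 55%, and viability with drug at most 40%, in both replicates, limit read from the data, passing the limit was not always enough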); conditions: CellTiter-Glo, 72 h, at 10 µM; for differential viability (reversal): stronger effect = higher value
[5] = 384-well plate pilot, post-Golgi transport modulator project, inhibition of yeast transport mutant growth (AID 636; in the data active means inhibition above about 31%); conditions: absorbance 615 nm, about 18 h, stronger effect = higher value
[6] = growth suppression of yeast trafficking mutant, preliminary HTS, modulators of trafficking downstream of Golgi apparatus project, 1536-format plate, OD 615 nm (AID 637; in the data active means inhibition above about 30%); conditions: yeast transport mutant growth, absorbance 615 nm, 18 h; stronger effect = higher value
[7] = H69AR cells + 2 uM doxorubicin, measured here: viability with 2 uM doxorubicin, stronger effect = lower value
[8] = H69AR cells, compound alone cytotoxicity

SMILES	viability [1]	viability [2]	viability [3]	differential viability (reversal) ([4]; H69AR cells + 2 uM doxorubicin)	viability [4, 7] [%]	viability [4, 8] [%]	inhibition [5]	inhibition [6]
COC(=O)C1=C(C)N(Cc2ccco2)C(=O)C1	96% (inactive)	103% (inactive)	96.1% (inactive)	5.42% (inactive)	90.7	96.1	-7.53% (inactive)	5.82% (inactive)
COC(=O)c1c(NC(=O)CSc2nnnn2C)sc(C)c1C	96% (inactive)	84.9% (inactive)	92.5% (inactive)	4.44% (inactive)	88.1	92.5	0.14% (inactive)	-2% (inactive)
CC(C)OC(=O)C(C)(C)Oc1ccc(C(=O)c2ccc(Cl)cc2)cc1	88% (inactive)	90.1% (inactive)	103% (inactive)	8.95% (inactive)	94.5	103	0.78% (inactive)	-7.67% (inactive)
Cc1cc2cc(CNC(=O)c3ccc4c(c3)OCO4)ccc2[nH]1	102% (inactive)	114% (inactive)	89.1% (inactive)	-3.21% (inactive)	92.3	89.1	-1.56% (inactive)	3.61% (inactive)
O=C(c1cccnc1)N1CCN(C(=O)c2ccccc2F)CC1	97% (inactive)	98.5% (inactive)	97.2% (inactive)	11.5% (inactive)	85.7	97.2	-4% (inactive)	-5.09% (inactive)
Clc1cccc(Cl)c1COc1ccncc1	88% (inactive)	91.5% (inactive)	97.2% (inactive)	2.84% (inactive)	94.3	97.2	0.82% (inactive)	27.4% (inactive)
COc1cc([C@@H]2[C@H]3CN(C)CC=C3C(C#N)=C(N)C2(C#N)C#N)cc2c1OCO2	101% (inactive)	93.1% (inactive)	89.8% (inactive)	-5.09% (inactive)	94.8	89.8	-2.19% (inactive)	0.18% (inactive)
Cc1ccc2c(CC(=O)OCc3csc(C)n3)coc2c1	106% (inactive)	90.3% (inactive)	98.5% (inactive)	2.5% (inactive)	96	98.5	-8.78% (inactive)	3.77% (inactive)
CC(=O)C1=C(O)C(=O)N(C2CCCCC2)C1c1ccccc1 (stereo not drawn)	107% (inactive)	98.6% (inactive)	97.3% (inactive)	10.9% (inactive)	86.4	97.3	-8.08% (inactive)	5.32% (inactive)
CCN(C(=O)c1ccnc(C(C)(C)C)c1)c1ccccc1	88% (inactive)	94.4% (inactive)	79.2% (inactive)	-4.02% (inactive)	83.3	79.2	-6.85% (inactive)	2% (inactive)
CCOC(=O)c1[nH]c2cc(OC)c(OC)cc2c1NC(=O)C(C)N1CCN(Cc2ccccc2)CC1 (stereo not drawn)	73% (inactive)	51.3% (inactive)	59.2% (inactive)	-6.81% (inactive)	66.1	59.2	-4.59% (inactive)	-5.09% (inactive)
COCCCn1nnnc1SCC(=O)Nc1nc(C)c(C)s1	109% (inactive)	89.2% (inactive)	88.1% (inactive)	2.5% (inactive)	85.6	88.1	-2.88% (inactive)	1.13% (inactive)
COc1ccc(CCN2C(=O)CC(N3CCN(S(=O)(=O)c4ccccc4)CC3)C2=O)cc1 (stereo not drawn)	103% (inactive)	107% (inactive)	96.7% (inactive)	-9.06% (inactive)	106	96.7	2.05% (inactive)	-0.36% (inactive)
COc1cc(NS(=O)(=O)c2ccc(N)cc2)nc(OC)n1	109% (inactive)	80.7% (inactive)	100% (inactive)	11.7% (inactive)	88.4	100	1.43% (inactive)	3.83% (inactive)
CCCCOc1ccc(C(=O)CCN2CCCCC2)cc1	121% (inactive)	46% (inactive)	66.1% (inactive)	24.7% (inactive)	41.4	66.1	-2.21% (inactive)	6.17% (inactive)
CCC(=O)Oc1ccc(C/C(=N\O)c2ccc(O)cc2O)o1	85% (inactive)	90.6% (inactive)	52.5% (inactive)	-33% (inactive)	85.5	52.5	3.01% (inactive)	13.8% (inactive)
CCOC(=O)N1CCC(NC(=O)C2CCC(Cn3c(=O)[nH]c4ccccc4c3=O)CC2)CC1 (stereo not drawn)	134% (inactive)	64.8% (inactive)	16.8% (active)	-7.75% (inactive)	24.6	16.8	-5.71% (inactive)	0.66% (inactive)
CC(=O)Nc1ccc(S(=O)(=O)CCC#N)cc1	109% (inactive)	89.4% (inactive)	91.7% (inactive)	-6.28% (inactive)	98	91.7	-1.17% (inactive)	5.41% (inactive)

SMILES	viability [1]	viability [2]	viability [3]	differential viability (reversal) ([4]; H69AR cells + 2 uM doxorubicin)	viability [4, 7] [%]	viability [4, 8] [%]	inhibition [5]	inhibition [6]
O=C(O)c1ccc(COc2c(F)c(F)c(F)c(F)c2F)o1	78% (inactive)	106% (inactive)	92.9% (inactive)	-8.1% (inactive)	101	92.9	0.14% (inactive)	19.4% (inactive)
COc1ccc(N2CCN(C(=O)Cc3ccc(-n4c(=O)[nH]c5ccccc5c4=O)cc3)CC2)cc1	103% (inactive)	75.8% (inactive)	94.7% (inactive)	3.2% (inactive)	91.5	94.7	0.26% (inactive)	-3.11% (inactive)
CCOc1ccc2c(c1)c1nnc(SCC(=O)N3CCC(C)CC3)nc1n2C	84% (inactive)	70.9% (inactive)	95.8% (inactive)	8.51% (inactive)	87.3	95.8	-3.78% (inactive)	-1.45% (inactive)
C=CCNc1nc2c(c(=O)n(C)c(=O)n2C)n1CCCCCC	92% (inactive)	60.4% (inactive)	82.6% (inactive)	0.165% (inactive)	82.4	82.6	-5.73% (inactive)	5.27% (inactive)
COCC(=O)n1nc(NCc2ccc(OC)cc2)nc1NCc1ccc(OC)cc1	116% (inactive)	105% (inactive)	99.8% (inactive)	9.29% (inactive)	90.5	99.8	53.3% (active)	28.6% (inactive)
CCOC(=O)c1cccc(NC(=O)CSc2nnc(-c3cccnc3)n2C)c1	99% (inactive)	107% (inactive)	98.3% (inactive)	5.64% (inactive)	92.7	98.3	-3.38% (inactive)	-0.73% (inactive)
Cc1c(C=NCCOCc2ccccc2)cnn1C	92% (inactive)	109% (inactive)	96.2% (inactive)	14% (inactive)	82.2	96.2	0% (inactive)	-0.48% (inactive)
COc1ccccc1-c1noc(-c2ccco2)n1	102% (inactive)	91% (inactive)	90.7% (inactive)	-2.78% (inactive)	93.5	90.7	0% (inactive)	-3.55% (inactive)
CCCCNc1cc(C(=O)O)cc(S(N)(=O)=O)c1Oc1ccccc1	121% (inactive)	87% (inactive)	114% (inactive)	23.6% (inactive)	90.5	114	-1.56% (inactive)	7.17% (inactive)
O=C(Cn1[nH]c(=O)c2ccccc2c1=O)OCC(=O)N1CCCc2ccccc21	90% (inactive)	101% (inactive)	102% (inactive)	13.7% (inactive)	88.7	102	-5.73% (inactive)	-2.55% (inactive)
C=CCn1c(SCC(=O)c2ccccc2)nnc1-c1ccc2c(c1)OCO2	97% (inactive)	107% (inactive)	100% (inactive)	-2.68% (inactive)	103	100	-1.78% (inactive)	-3.06% (inactive)
CCOC(=O)Nc1ccc(NS(=O)(=O)c2ccc(C)cc2)cc1	72% (inactive)	86.6% (inactive)	83.7% (inactive)	-12.3% (inactive)	96.1	83.7	1.92% (inactive)	-7.42% (inactive)
CCOc1nc(NCCC2=CCCCC2)nc(N2CCOCC2)n1	102% (inactive)	95.8% (inactive)	96.7% (inactive)	14.6% (inactive)	82.1	96.7	-3.33% (inactive)	1.64% (inactive)
CCCc1c(OCCCCc2nn[nH]n2)ccc(C(C)=O)c1O	77% (inactive)	67% (inactive)	84.4% (inactive)	-20.6% (inactive)	105	84.4	-1.56% (inactive)	3% (inactive)
CCc1nnc(NC(=O)CSc2nnc(-c3cc4ccccc4cc3O)n2CC)s1	84% (inactive)	78.4% (inactive)	90.1% (inactive)	1.08% (inactive)	89.1	90.1	-1.95% (inactive)	-3.28% (inactive)
CCN(CC)CCNC(=O)c1ccc(NC(C)=O)cc1	136% (inactive)	96.6% (inactive)	94.8% (inactive)	-6.82% (inactive)	102	94.8	-1.69% (inactive)	3.5% (inactive)
COc1ccccc1-n1nnnc1SCc1cc2c(cc1Br)OCO2	65% (inactive)	86.1% (inactive)	72.2% (inactive)	-4.98% (inactive)	77.2	72.2	-6.16% (inactive)	4.18% (inactive)
CCN1CCN(c2nc3c(c(=O)n(C)c(=O)n3C)n2Cc2cccc3ccccc23)CC1	87% (inactive)	104% (inactive)	87.7% (inactive)	3.33% (inactive)	84.4	87.7	-6.58% (inactive)	0.91% (inactive)
